We go through three compounds from publication PMC4935662 (Molecular pharmaceutics, 2016).

Series [1] concerns blood-brain barrier (BBB). Nature of the series: In situ rat brain perfusion of Gd-DTPA, quantitative T1 mapping MRI. The class given is in vivo, Sprague-Dawley rats. The note with it: Gd-DTPA 0.6 mmol/kg, brain-ventral. The gist of the method:
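Adult male Sprague-Dawley rats (250–350 g). A 10-sec saline post-perfusion wash followed. Sacrificed animals underwent quantitative T1 mapping MRI at room temperature; R1 = 1/T1 was taken per brain region.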

The conditions of series [2]: single administration at 1.0 mmol/kg in rats; cited from earlier work.
Series [3] has as its system blood-brain barrier (BBB). To be noted: cited from earlier work.
For series [4] the following is noted: cited from earlier work.

In the case of `O=C([O-])CN(CCN(CC(=O)[O-])CC(=O)O)CCN(CC(=O)[O-])CC(=O)O.[Gd+3]` [Gd-DTPA, gadolinium-diethylenetriaminepentaacetate], the “R1 values, Gd-DTPA in presence of HAV6 compared to Gd-DTPA and vehicle” value in series [1] (HAV6 1.0 mM, olfactory bulb, hippocampus, cerebellum, deep-rostral, deep-caudal regions) is “more significantly increased R1 values”. In addition, in series [1] (cortex, deep-caudal), the “R1 values, Gd-DTPA and vehicle compared to vehicle only” value is given as “increased R1 values”. Further, the “tolerability / organ toxicity” value in series [2] is recorded as “well tolerated without any organ toxicity”.
Consider Ac-SHAVSS-NH2 [HAV6, Ac-SHAVSS-NH2], for which, in series [3] (25 kDa IRdye 800cw-PEG), the “brain delivery of IRdye 800cw-PEG delivered 1 h after administration of peptide” value is given as “no enhancement of brain delivery”. The “duration of BBB opening” value in series [3] (Balb/c mice) is “less than 1 h”.
Consider `CC[C@@]1(O)C(=O)OCc2c1cc1n(c2=O)Cc2cc3ccccc3nc2-1` [CPT, camptothecin], for which, in series [4] (phosphate-buffered saline solution containing 4% human plasma), the “time of conversion to the CPT-carboxylate form” value is recorded as 11 min. Also, in series [4] (undergoes lactone hydrolysis to CPT-carboxylate at pH 7.4, no reference given), the “pH below which the lactone group is stable” value is less than 5.5.
